Assay results taken from ChEMBL document CHEMBL5257020, “Discovery of a 9-mer Cationic Peptide (LTX-315) as a Potential First in Class Oncolytic Peptide” (J Med Chem, 2016).
Where a SMILES comes first, the peptide text is derived from it. [ ]: non-standard residue; d: D form. ξ: configuration not given here. ξDip = NC(C(=O)O)C(c1ccccc1)c1ccccc1

Key:
[1] = Hemolytic activity in human red blood cells incubated for 1 hr by spectrophotometric microtiter plate reader method; assay type: toxicity, cell-based, Erythrocyte
[2] = Stability in pooled and cryopreserved human hepatocytes assessed as intrinsic clearance measured per 10^6 cells at 1 uM measured for 90 mins by LC-MS/MS analysis; assay type: ADME, cell-based, Hepatocyte; conditions: read-out: CLH
Summary of the method: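 Pooled cryopreserved hepatocytes at 0.5 million cells/mL, incubated at about 37 °C with 1 μM initial peptide. Supernatant after centrifugation analysed by LC–MS/MS (MRM) using a D-Trp7,9,10-substance P internal standard. Peak height was referenced to time zero, and t1/2 = −0.693/slope of ln concentration vs time. Clint = 0.693/t1/2 × Vinc per million cells. Testosterone, midazolam and 4-methylumbelliferone were the positive controls. Duplicates; mean of two experiments.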

[3] = Stability in pooled and cryopreserved human hepatocytes assessed as half life at 1 uM measured for 90 mins by LC-MS/MS analysis; assay type: ADME, cell-based, Hepatocyte
Summary of the method: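 Pooled cryopreserved rat or human hepatocytes, 0.5 million cells/mL, ~37 °C, peptide at 1 μM initial. Supernatants analysed by LC–MS/MS with peak height referenced to time zero. t1/2 = −0.693/slope of ln concentration vs time. Duplicate experiments. Testosterone, midazolam and 4-methylumbelliferone served as metabolic-competence controls.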

[4] = Drug recovery in human plasma incubated for 20 hrs in presence of serine protease inhibitor AEBSF (reference value: 176 ng/ml); assay type: ADME, cell-free
[5] = Protein binding in Beagle dog plasma assessed as bound fraction at 200 to 1000 ng/ml incubated for 20 hrs in presence of AEBSF by LC-MS/MS analysis; assay type: ADME, cell-free, Canis lupus familiaris; conditions: dose 200-1000 ng/ml, read-out: PPB
Summary of the method: (§1)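 Pooled plasma (human volunteers; Han Wistar rat; Beagle dog) containing AEBSF 1 mg/mL. Spiked to 200, 500 or 1000 ng/mL final, in duplicate. Ultracentrifuged 45 000 rpm, 37 °C, 20 h. Supernatant quantified by LC–MS/MS. % bound = [(C − CS)/C] × 100. Values are upper limits because of residual degradation.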

[6] = Protein binding in Han Wistar rat plasma assessed as bound fraction at 200 to 1000 ng/ml incubated for 20 hrs in presence of AEBSF by LC-MS/MS analysis; assay type: ADME, cell-free; conditions: dose 200-1000 ng/ml, read-out: PPB; summary of the method: as §1
[7] = Half life in human plasma measured by RP-HPLC analysis; assay type: ADME, cell-free
[8] = Ratio of drug concentration in rat blood to plasma measured after 60 mins by LC-MS/MS analysis; assay type: ADME, cell-free
Summary of the method: (§2)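 Pooled fresh whole blood (≥3 male and 3 female human, beagle dog or rat donors) spiked to 200 ng/mL. Incubated ~37 °C on rotary mixer over 0–120 min. Hematocrit determined. Blood and plasma analysed by LC–MS/MS. Blood/plasma ratio = Cb/C. Cell association = {[C(1 − H)]/Cb} × 100. Values at 60 min, mean of two independent measurements.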

[9] = Ratio of drug concentration in Beagle dog blood to plasma measured after 60 mins by LC-MS/MS analysis; assay type: ADME, cell-free, Canis lupus familiaris; summary of the method: as §2
[10] = Ratio of drug concentration in human blood to plasma measured after 60 mins by LC-MS/MS analysis; assay type: ADME, cell-free; summary of the method: as §2
[11] = Drug uptake in rat Red blood cells at 60 mins by LC-MS/MS analysis; assay type: ADME, cell-based; conditions: erythrocyte, 1 h; summary of the method: as §2
[12] = target: T1, Cytochrome P450 1A2 (Homo sapiens, UniProt P05177); assay: Inhibition of CYP1A2 in human liver microsomes using as phenacetin substrate assessed as reduction in O-deethylation of phenacetin incubated for 5 mins in presence of beta-NADPH by LC-MS/MS analysis; assay type: ADME, Microsome
T1 sequence (P05177 whole entry, canonical isoform): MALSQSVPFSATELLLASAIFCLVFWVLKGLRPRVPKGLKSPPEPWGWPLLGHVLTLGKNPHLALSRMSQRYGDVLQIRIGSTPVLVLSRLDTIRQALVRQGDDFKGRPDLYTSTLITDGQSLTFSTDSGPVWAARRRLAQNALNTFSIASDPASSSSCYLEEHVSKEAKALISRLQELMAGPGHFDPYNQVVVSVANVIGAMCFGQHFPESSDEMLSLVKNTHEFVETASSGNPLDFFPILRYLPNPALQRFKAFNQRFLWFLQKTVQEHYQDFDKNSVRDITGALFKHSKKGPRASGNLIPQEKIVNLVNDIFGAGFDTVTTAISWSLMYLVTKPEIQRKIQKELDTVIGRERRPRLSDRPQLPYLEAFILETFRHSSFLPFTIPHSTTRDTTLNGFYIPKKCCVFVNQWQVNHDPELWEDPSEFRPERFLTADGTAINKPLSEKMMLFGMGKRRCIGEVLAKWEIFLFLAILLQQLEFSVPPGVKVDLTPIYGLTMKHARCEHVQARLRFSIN
Summary of the method: (§3)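 Pooled human liver microsomes (50 donors) in 100 mM phosphate, pH 7.4, with 2 mM β-NADPH. Protein 0.1 mg/mL (2A6, 2C8, 2C9, 2E1, 3A4) or 0.3 mg/mL (1A2, 2B6, 2C19, 2D6). Test article 0–100 μM final, preincubated ~37 °C 5 or 30 min before isoform-selective substrate. Quenched in methanol with internal standard. Metabolite measured by LC–MS/MS against standard curve. Duplicates, with selective inhibitor positive controls.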

[13] = target: Cytochrome P450 2A6 (Homo sapiens, UniProt P11509); assay: Inhibition of CYP2A6 in human liver microsomes using coumarin as substrate assessed as reduction in substrate hydroxylation incubated for 5 mins in presence of beta-NADPH measured by LC-MS/MS analysis; assay type: ADME, Microsome; summary of the method: as §3
Sequence of Cytochrome P450 2A6 (P11509 whole entry): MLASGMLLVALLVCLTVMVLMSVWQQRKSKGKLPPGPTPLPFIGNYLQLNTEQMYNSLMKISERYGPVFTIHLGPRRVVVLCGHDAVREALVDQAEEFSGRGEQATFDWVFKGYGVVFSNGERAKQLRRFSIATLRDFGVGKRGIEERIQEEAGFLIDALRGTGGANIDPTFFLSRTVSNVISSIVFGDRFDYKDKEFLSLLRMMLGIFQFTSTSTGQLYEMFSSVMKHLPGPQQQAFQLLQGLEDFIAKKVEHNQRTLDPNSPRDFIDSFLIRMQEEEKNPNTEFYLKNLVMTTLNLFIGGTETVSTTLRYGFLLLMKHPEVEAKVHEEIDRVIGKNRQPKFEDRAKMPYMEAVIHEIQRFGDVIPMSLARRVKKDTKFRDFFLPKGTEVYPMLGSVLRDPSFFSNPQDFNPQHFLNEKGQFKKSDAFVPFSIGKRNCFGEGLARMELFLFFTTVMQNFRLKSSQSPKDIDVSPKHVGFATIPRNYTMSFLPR

[14] = target: Cytochrome P450 2B6 (Homo sapiens, UniProt P20813); assay: Inhibition of CYP2B6 in human liver microsomes using bupropion as substrate assessed as reduction in substrate hydroxylation incubated for 5 mins in presence of beta-NADPH measured by LC-MS/MS analysis; assay type: ADME, Microsome; summary of the method: as §3
Sequence of Cytochrome P450 2B6 (P20813 whole entry): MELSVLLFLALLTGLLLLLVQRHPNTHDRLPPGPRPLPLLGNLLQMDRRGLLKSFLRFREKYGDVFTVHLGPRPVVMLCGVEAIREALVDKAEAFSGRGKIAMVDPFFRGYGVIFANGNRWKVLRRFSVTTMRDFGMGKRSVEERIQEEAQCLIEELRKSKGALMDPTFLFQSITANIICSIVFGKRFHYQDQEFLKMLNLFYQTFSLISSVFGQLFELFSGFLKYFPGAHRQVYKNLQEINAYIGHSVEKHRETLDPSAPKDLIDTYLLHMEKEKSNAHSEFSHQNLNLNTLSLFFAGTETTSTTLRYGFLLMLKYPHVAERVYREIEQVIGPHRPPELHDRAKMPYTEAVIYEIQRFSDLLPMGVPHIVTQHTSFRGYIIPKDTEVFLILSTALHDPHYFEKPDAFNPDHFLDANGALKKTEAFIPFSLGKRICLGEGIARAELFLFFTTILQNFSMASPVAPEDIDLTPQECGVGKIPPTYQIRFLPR

[15] = target: T2, Cytochrome P450 2C8 (Homo sapiens, UniProt P10632); assay: Inhibition of CYP2C8 in human liver microsomes using paclitaxel as substrate assessed as reduction in substrate hydroxylation incubated for 5 mins in presence of beta-NADPH measured by LC-MS/MS analysis; assay type: ADME, Microsome; summary of the method: as §3
T2 sequence (P10632 whole entry): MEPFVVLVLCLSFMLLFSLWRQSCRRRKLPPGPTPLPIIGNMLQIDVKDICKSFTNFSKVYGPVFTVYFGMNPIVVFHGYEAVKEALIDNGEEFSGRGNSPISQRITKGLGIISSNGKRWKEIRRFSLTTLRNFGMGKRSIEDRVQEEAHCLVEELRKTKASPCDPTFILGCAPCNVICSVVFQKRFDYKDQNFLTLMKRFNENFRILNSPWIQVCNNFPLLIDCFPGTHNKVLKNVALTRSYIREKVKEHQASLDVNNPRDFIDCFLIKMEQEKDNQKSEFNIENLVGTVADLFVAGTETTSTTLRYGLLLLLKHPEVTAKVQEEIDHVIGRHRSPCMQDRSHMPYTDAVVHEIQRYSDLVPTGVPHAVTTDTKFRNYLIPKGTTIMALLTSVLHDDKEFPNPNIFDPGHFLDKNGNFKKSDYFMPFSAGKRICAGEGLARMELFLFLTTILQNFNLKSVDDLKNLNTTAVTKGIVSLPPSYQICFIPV

[16] = target: Cytochrome P450 2D6 (Homo sapiens, UniProt P10635); assay: Inhibition of CYP2D6 in human liver microsomes using bufuralol as substrate assessed as reduction in substrate hydroxylation incubated for 5 mins in presence of beta-NADPH measured by LC-MS/MS analysis; assay type: ADME, Microsome; summary of the method: as §3
Sequence of Cytochrome P450 2D6 (P10635 whole entry): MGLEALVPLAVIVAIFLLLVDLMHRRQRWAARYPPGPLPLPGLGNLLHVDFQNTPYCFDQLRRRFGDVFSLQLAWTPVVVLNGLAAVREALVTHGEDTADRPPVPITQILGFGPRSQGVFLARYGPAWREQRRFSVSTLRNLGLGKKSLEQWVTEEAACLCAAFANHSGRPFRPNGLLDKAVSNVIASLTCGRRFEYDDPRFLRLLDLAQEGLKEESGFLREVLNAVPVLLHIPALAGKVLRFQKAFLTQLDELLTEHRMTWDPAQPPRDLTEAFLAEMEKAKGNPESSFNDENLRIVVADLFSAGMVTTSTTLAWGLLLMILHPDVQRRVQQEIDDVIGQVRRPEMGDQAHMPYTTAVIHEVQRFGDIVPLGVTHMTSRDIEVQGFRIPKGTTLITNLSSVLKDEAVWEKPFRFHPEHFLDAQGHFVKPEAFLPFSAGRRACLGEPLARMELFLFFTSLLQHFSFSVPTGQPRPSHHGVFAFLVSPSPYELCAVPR

[17] = target: T3, Cytochrome P450 2E1 (Homo sapiens, UniProt P05181); assay: Inhibition of CYP2E1 in human liver microsomes using chlorzoxazone as substrate assessed as reduction in substrate hydroxylation incubated for 5 mins in presence of beta-NADPH measured by LC-MS/MS analysis; assay type: ADME, Microsome; summary of the method: as §3
T3 sequence (P05181 whole entry): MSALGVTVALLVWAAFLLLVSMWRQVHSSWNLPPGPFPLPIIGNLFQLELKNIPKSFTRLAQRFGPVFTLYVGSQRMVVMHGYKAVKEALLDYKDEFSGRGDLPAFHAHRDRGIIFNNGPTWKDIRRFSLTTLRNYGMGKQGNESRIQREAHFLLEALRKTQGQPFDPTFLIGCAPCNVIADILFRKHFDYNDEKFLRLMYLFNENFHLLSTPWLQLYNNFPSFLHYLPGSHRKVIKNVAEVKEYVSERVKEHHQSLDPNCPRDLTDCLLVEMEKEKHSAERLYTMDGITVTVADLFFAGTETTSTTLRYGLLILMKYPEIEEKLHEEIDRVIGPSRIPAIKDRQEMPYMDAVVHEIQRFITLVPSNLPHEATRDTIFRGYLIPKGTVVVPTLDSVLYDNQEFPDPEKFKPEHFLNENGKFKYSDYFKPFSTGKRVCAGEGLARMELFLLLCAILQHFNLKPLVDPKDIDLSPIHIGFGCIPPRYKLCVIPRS

[18] = target: T4, Cytochrome P450 3A4 (Homo sapiens, UniProt P08684); assay: Inhibition of CYP3A4 in human liver microsomes using midazolam as substrate assessed as reduction in substrate hydroxylation incubated for 5 mins in presence of beta-NADPH measured by LC-MS/MS analysis; assay type: ADME, Microsome; summary of the method: as §3
T4 sequence (P08684 whole entry): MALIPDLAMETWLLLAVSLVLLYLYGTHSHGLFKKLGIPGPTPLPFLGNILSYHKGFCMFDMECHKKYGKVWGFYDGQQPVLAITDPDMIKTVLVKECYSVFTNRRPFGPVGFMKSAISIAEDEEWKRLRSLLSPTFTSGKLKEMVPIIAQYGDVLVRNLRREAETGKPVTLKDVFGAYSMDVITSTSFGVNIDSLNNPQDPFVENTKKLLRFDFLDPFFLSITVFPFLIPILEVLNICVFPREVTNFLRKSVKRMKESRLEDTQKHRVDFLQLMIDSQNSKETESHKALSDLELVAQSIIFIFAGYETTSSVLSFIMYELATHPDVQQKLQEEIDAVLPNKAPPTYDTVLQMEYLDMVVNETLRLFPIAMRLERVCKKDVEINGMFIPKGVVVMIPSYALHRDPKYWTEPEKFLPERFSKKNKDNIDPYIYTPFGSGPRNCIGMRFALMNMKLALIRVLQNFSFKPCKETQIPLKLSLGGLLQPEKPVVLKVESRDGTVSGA

[19] = target: T1, Cytochrome P450 1A2; assay: Inhibition of CYP1A2 in human liver microsomes using as phenacetin substrate assessed as reduction in O-deethylation of phenacetin incubated for 30 mins in presence of beta-NADPH by LC-MS/MS analysis; assay type: ADME, Microsome; summary of the method: as §3
[20] = target: T2, Cytochrome P450 2C8; assay: Inhibition of CYP2C8 in human liver microsomes using paclitaxel as substrate assessed as reduction in substrate hydroxylation incubated for 30 mins in presence of beta-NADPH measured by LC-MS/MS analysis; assay type: ADME, Microsome; summary of the method: as §3
[21] = target: Cytochrome P450 2C9 (Homo sapiens, UniProt P11712); assay: Inhibition of CYP2C9 in human liver microsomes using diclofenac as substrate assessed as reduction in substrate hydroxylation incubated for 30 mins in presence of beta-NADPH measured by LC-MS/MS analysis; assay type: ADME, Microsome; summary of the method: as §3
Sequence of Cytochrome P450 2C9 (P11712 whole entry): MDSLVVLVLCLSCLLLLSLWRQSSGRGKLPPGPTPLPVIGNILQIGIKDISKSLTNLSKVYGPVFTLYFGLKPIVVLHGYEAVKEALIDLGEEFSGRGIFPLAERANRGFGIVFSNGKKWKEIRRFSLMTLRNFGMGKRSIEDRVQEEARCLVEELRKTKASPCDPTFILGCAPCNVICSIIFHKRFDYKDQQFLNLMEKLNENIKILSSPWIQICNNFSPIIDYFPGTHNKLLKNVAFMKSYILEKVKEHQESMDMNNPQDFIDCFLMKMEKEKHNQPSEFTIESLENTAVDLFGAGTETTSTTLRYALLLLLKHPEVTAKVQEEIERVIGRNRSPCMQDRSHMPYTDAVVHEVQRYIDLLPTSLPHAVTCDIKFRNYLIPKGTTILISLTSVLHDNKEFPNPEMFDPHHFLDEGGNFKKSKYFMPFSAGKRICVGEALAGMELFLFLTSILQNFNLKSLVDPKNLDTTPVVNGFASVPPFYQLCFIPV

[22] = target: T3, Cytochrome P450 2E1; assay: Inhibition of CYP2E1 in human liver microsomes using chlorzoxazone as substrate assessed as reduction in substrate hydroxylation incubated for 30 mins in presence of beta-NADPH measured by LC-MS/MS analysis; assay type: ADME, Microsome; summary of the method: as §3
[23] = target: T4, Cytochrome P450 3A4; assay: Inhibition of CYP3A4 in human liver microsomes using testosterone as substrate assessed as reduction in substrate hydroxylation incubated for 30 mins in presence of beta-NADPH measured by LC-MS/MS analysis; assay type: ADME, Microsome; summary of the method: as §3
[24] = target: T4, Cytochrome P450 3A4; assay: Inhibition of CYP3A4 in human liver microsomes using midazolam as substrate assessed as reduction in substrate hydroxylation incubated for 30 mins in presence of beta-NADPH measured by LC-MS/MS analysis; assay type: ADME, Microsome; summary of the method: as §3

hepatocyte CLint at 1 µM [2]: 22 µL/min/1e6 cells | half-life at 1 µM [3]: 1.07 h | Drug recovery [4]: 131 ng/mL | fraction unbound at 20 h [5]: > 0.08 | fraction unbound at 20 h [6]: > 0.25 | half-life [7]: 2.67 h | blood plasma ratio at 1 h [8]: 1.03 | blood plasma ratio at 1 h [9]: 2.19 | blood plasma ratio at 1 h [10]: 0.76 | Drug uptake [11]: 44% | IC50 [12]: 37.9 µM | IC50 [13]: 7 µM | IC50 [14]: 27.7 µM | IC50 [15]: 10.2 µM | IC50 [16]: 21.9 µM | IC50 [17]: 30.9 µM | IC50 [18]: 18.8 µM | IC50 [19]: > 100 µM | IC50 [20]: 7.9 µM | IC50 [21]: 8.7 µM | IC50 [22]: 30 µM | IC50 [23]: 12.1 µM | IC50 [24]: 63.7 µM
Compound: NCCCC[C@H](NC(=O)C(NC(=O)[C@H](Cc1c[nH]c2ccccc12)NC(=O)[C@H](CCCCN)NC(=O)[C@H](CCCCN)NC(=O)[C@H](Cc1c[nH]c2ccccc12)NC(=O)[C@H](Cc1c[nH]c2ccccc12)NC(=O)[C@H](CCCCN)NC(=O)[C@@H](N)CCCCN)C(c1ccccc1)c1ccccc1)C(N)=O (some centres undefined) (H-KKWWKKW[ξDip]K-NH2)
EC50 at 1 h [1]: > 695 µM
